From ChEMBL document CHEMBL3751796, “Structure-Based Discovery of Novel Cyclophilin A Inhibitors for the Treatment of Hepatitis C Virus Infections” (J Med Chem, 2015)
Active and inactive are the calls of the source. The rule behind the calls is not given here.

Columns and labels:
Hepatitis C virus [1] = assay: Antiviral activity against HCV genotype 1b Con1 infected in human Huh7.5 cells assessed as inhibition of NS5B expression in total cell lysate at 2 uM by Western blot analysis; assay type: functional, organism-based; conditions: Hepacivirus hominis, isolate Con1, Huh-7
Summary of the method: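 Con1b replicon cells treated with 2 μM. Total lysates, and a membrane fraction prepared by hypotonic buffer, dounce homogenization, 220g spin and then 68 000g for 1 h at 4 °C, analyzed by Western blot for NS5A and NS5B.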

[2] = Selectivity index, ratio of CC50 for mock-infected human Huh7.5 cells to EC50 for recombinant HCV genotype 2a JFH1; parameters: species or system Huh-7
Summary of the method: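 Huh7.5 cells infected with JFH1-Luc virus (MOI 0.004, 5 h, 37 °C) in the presence of 3-fold serial dilutions. EC50 came from Renilla luciferase on day 3. CC50 came from MTT viability of mock-infected Huh7.5 cells treated in parallel. SI = CC50/EC50.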

Hepatitis C virus [3] = assay: Antiviral activity against HCV infected in human Huh7.5 cells assessed as inhibition of IL-8 level by ELISA in presence of telaprevir; assay type: functional, organism-based; conditions: Hepacivirus hominis; Huh-7
[4] = target: Peptidyl-prolyl cis-trans isomerase A (Homo sapiens, UniProt P62937)
Hepatitis C virus [5] = assay: Antiviral activity against HCV genotype 1b Con1 infected in human Huh7.5 cells assessed as stimulation of STAT1 mRNA expression at 2 uM incubated up to 96 hrs by qRT-PCR method; assay type: functional, organism-based; conditions: Hepacivirus hominis, isolate Con1, Huh-7, TDE = time-dependent effect
Summary of the method: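 mRNA measured by SYBR Green qRT-PCR using the 2^−ΔΔCT method, normalized to GAPDH and expressed as fold change vs controls.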

Hepatitis C virus [6] = assay: Antiviral activity against HCV genotype 1b Con1 infected in human Huh7 cells xenografted in immunodeficient NOD/SCID mouse assessed as inhibition of HCV RNA level in liver at 50 mg/kg, ip up to 14 days by qRT-PCR method; assay type: functional, organism-based; conditions: Hepacivirus hominis, isolate Con1, Huh-7
Summary of the method: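 NOD/SCID mice engrafted intrasplenically with Huh7 HCV-Con1b replicon cells (1 × 10^6 in PBS). From week 6, 50 mg/kg given ip for 14 days, five mice per group. Liver HCV RNA measured by SYBR Green qRT-PCR, 2^−ΔΔCT method, normalized to GAPDH, fold change vs controls.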

Hepatitis C virus [7] = assay: Antiviral activity against HCV genotype 1b Con1 infected in human Huh7.5 cells assessed as stimulation of OAS1 expression at 2 uM incubated up to 96 hrs by Western blot analysis; assay type: functional, organism-based; conditions: Hepacivirus hominis, isolate Con1, Huh-7, TDE = time-dependent effect
Hepatitis C virus [8] = assay: Antiviral activity against HCV genotype 1b Con1 infected in human Huh7.5 cells expressing GFP-fused NS5A measured 72 hrs post infection by hoechst 33342 staining based confocal microscopy; assay type: functional, organism-based, Hepacivirus hominis; conditions: isolate Con1, Huh-7, 72 h
Summary of the method: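 Huh7 replicon cells expressing NS5A-GFP seeded at 2 × 10^3/well and left overnight, then given serially diluted compound. At 72 h, fixed in 2% PFA and nuclei stained with Hoechst 33342 (10 μg/mL). Automated confocal imaging: GFP-positive cells give activity, nuclei counts give cytotoxicity. EC50/CC50 from nonlinear regression.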

Mus musculus [9] = species: Mus musculus; assay: Activation of calcium-dependent calcineurin phosphatase activity in ionomycin-stimulated BALB/c mouse assessed as production of IL-2 at 1 to 10 uM after 24 hrs by ELISA
Summary of the method: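 Mouse spleen cells, 2 × 10^6/well, stimulated with ionomycin 1 μg/mL and treated with a dose series for 24 h at 37 °C. Media from triplicate wells pooled. IL-2 measured by ELISA and calculated from IL-2 standards.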

Hepatitis C virus [10] = assay: Antiviral activity against HCV infected in human Huh7.5 cells assessed as inhibition of HCV-specific RNA by qRT-PCR method in presence of telaprevir; assay type: functional, organism-based; conditions: Hepacivirus hominis; Huh-7
Mus musculus [11] = assay: Toxicity in NOD/SCID mouse assessed as body weight change at 50 mg/kg, ip measured up to 14 days; assay type: organism-based; conditions: in vivo, 336 h
Hepatitis C virus [12] = assay: Antiviral activity against HCV genotype 1b Con1 infected in human Huh7.5 cells assessed as inhibition of NS5A expression at 2 uM by DAPI staining based confocal microscopy; assay type: functional, organism-based; conditions: Hepacivirus hominis, isolate Con1, Huh-7
Summary of the method: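 Con1b replicon cells treated at 2 μM. Stained with Alexa red anti-NS5A and Alexa green anti-NS5B antibodies plus DAPI, then imaged by confocal microscopy for colocalization. Images representative of at least three experiments.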

Peptidyl-prolyl cis-trans isomerase A, sequence (P62937 whole entry): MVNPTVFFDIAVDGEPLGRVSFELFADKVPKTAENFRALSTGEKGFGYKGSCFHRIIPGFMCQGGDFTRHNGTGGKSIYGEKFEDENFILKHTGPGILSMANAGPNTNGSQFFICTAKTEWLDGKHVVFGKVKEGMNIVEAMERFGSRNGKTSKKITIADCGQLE

Kd [4]: 570 nM
EC50 (Hepatitis C virus [8]): 730 nM
Activity (Mus musculus [9]): Active
SMILES: COc1cc(C(C(=O)NC2CCCCC2)N(C(=O)Cc2c[nH]c3ccccc23)c2ccc(C(C)C)cc2)cc(OC)c1OC (configuration not stated)
inhibition (Hepatitis C virus [1]): Active
Ratio CC50/EC50 [2]: >19.2
inhibition (Hepatitis C virus [3]): Active
Activity (Hepatitis C virus [5]): tde
inhibition (Hepatitis C virus [6]): Active
Activity (Hepatitis C virus [7]): tde
inhibition (Hepatitis C virus [10]): Active
Activity (Mus musculus [11]): Non-toxic
inhibition (Hepatitis C virus [12]): Active
